Assay results reported in ChEMBL document CHEMBL1955767, “Synthesis and biological evaluation of piperidine-substituted triazine derivatives as HIV-1 non-nucleoside reverse transcriptase inhibitors” (Eur J Med Chem, 2012).
Where a name gives a salt, the structure may show the parent alone. Activity calls are given as the source filed them. The calls are words filed in the database; no cut-off is given here.

Key:
[1] = tested on: Human immunodeficiency virus 1; assay: Antiviral activity against HIV1 3B infected in human MT4 cells assessed as protection against virus-induced cytotoxicity after 5 days by MTT assay; format: functional, organism-based; conditions: Human immunodeficiency virus 1, 3B, MT4, 120 h
Procedure, shortened: (§1)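 MT-4 cells (6×10^5 cells/mL) infected with HIV-1 IIIB or HIV-2 ROD at 100–300 CCID50. Compounds added at 10× stock as serial fivefold dilutions in triplicate, with untreated infected and mock-infected controls run alongside. Viability read by MTT reduction at 540 and 690 nm 5 days post-infection, using the median OD of three wells.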

[2] = tested on: Human immunodeficiency virus 2; assay: Antiviral activity against HIV2 ROD infected in human MT4 cells assessed as inhibition of viral replication; format: functional, organism-based; conditions: ISOLATE ROD; procedure, shortened: as §1
[3] = Cytotoxicity against human MT4 cells after 5 days by MTT assay; format: cell-based
Procedure, shortened: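 Mock-infected MT-4 cells (6×10^5 cells/mL) received serial fivefold compound dilutions in triplicate, run in parallel with the infected series. After 5 days, viability measured by MTT formazan absorbance at 540 and 690 nm, using the median OD of three wells.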

[4] = Selectivity index, ratio of CC50 for human MT4 cells to EC50 for HIV1 3B; format: toxicity, cell-based; conditions: read-out: Ratio CC50/EC50
Procedure, shortened: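 Ratio CC50/EC50, both taken from the same 5-day MTT run in MT-4 cells. CC50 is from mock-infected wells.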

[5] = tested on: Human immunodeficiency virus 1; assay: Antiviral activity against HIV1 expressing reverse transcriptase K103N/Y181C mutant infected in human MT4 cells assessed as protection against virus-induced cytotoxicity after 5 days by MTT assay; format: functional, organism-based; conditions: Human immunodeficiency virus 1, MT4, 120 h
Procedure, shortened: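 MT-4 cells, in exponential growth, pelleted and resuspended at 6×10^5 cells/mL, then infected or mock-infected. Compound added at start as serial fivefold dilutions in triplicate wells. Viability read by MTT reduction to formazan at 540 and 690 nm after 5 days.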

[6] = target: Human immunodeficiency virus type 1 reverse transcriptase (Human immunodeficiency virus 1, UniProt Q72547); assay: Inhibition of HIV1 reverse transcriptase assessed as incorporation of biotin-dUTP into poly(rA)-oligo(dT)
Procedure, shortened: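 ELISA-format RT kit with a poly(rA)-oligo(dT) homopolymer template/primer bound to the plate. Wild-type HIV-1 RT activity measured as biotin-dUTP incorporation into the template.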

Row | SMILES | EC50 [1] | Activity [2] | CC50 at 120 h [3] | selectivity ratio [4] | EC50 [5] | IC50 [6]
1 | COc1ccc(CN2CCC(Nc3nc(Nc4c(C)cc(C)cc4C)nc(OC)n3)CC2)cc1 | 0.0097 µM | inactive | 19.8 µM | 2040 | 7.4 µM | 
2 | CNc1nc(Nc2c(C)cc(C)cc2C)nc(NC2CCN(Cc3ccccc3)CC2)n1 | 0.0088 µM | inactive | 28.4 µM | 3190 | 5 µM | 2.46 µM
3 | COc1nc(Nc2c(C)cc(C)cc2C)nc(NC2CCN(Cc3ccc([N+](=O)[O-])cc3)CC2)n1 | 0.0094 µM | inactive | 15.4 µM | 1640 | ≥ 6.1 µM | 
4 | CNc1nc(Nc2c(C)cc(C)cc2C)nc(NC2CCN(Cc3cccc(C#N)c3)CC2)n1 | 0.007 µM | inactive | 23 µM | 3240 | 4.6 µM | 1.97 µM
5 | COc1nc(Nc2c(C)cc(C)cc2C)nc(NC2CCN(C(=O)c3ccc([N+](=O)[O-])cc3)CC2)n1 | 4.37 µM | inactive | ≥ 25.2 µM | ≥ 6 | > 25.2 µM | 
6 | COc1nc(Nc2c(C)cc(C)cc2C)nc(NC2CCN(C(=O)c3ccc(O)cc3)CC2)n1 | 1.66 µM | inactive | 121 µM | 73 | > 121 µM | 
7 | CNc1nc(Nc2c(C)cc(C)cc2C)nc(NC2CCN(C(=O)c3ccc([N+](=O)[O-])cc3)CC2)n1 | 1.79 µM | inactive | 33.2 µM | 18 | > 33.2 µM | 
8 | COc1nc(Nc2c(C)cc(C)cc2C)nc(NC2CCN(Cc3cccc(C#N)c3)CC2)n1 | 0.0098 µM | inactive | 23.5 µM | 2380 | 4.6 µM | 
9 | CNc1nc(Nc2c(C)cc(C)cc2C)nc(NC2CCN(C(=O)c3ccc(C(=O)O)cc3)CC2)n1 | ≥ 127 µM | inactive | ≥ 255 µM | ≥ 2 | > 255 µM | 
10 | COc1nc(Nc2c(C)cc(C)cc2C)nc(NC2CCN(Cc3ccc(C#N)cc3)CC2)n1 | 0.0092 µM | inactive | 14.6 µM | 1600 | 1.6 µM | 1.77 µM
11 | O=C1Nc2ccc(Cl)cc2[C@@](C#CC2CC2)(C(F)(F)F)O1 [EFAVIRENZ] |  |  | > 6.3 µM | > 1190 | 0.57 µM | 
12 | COc1nc(Nc2c(C)cc(C)cc2C)nc(NC2CCN(C(=O)c3ccc(C(=O)O)cc3)CC2)n1 | 36.2 µM | inactive | ≥ 149 µM | ≥ 4 | > 149 µM | 
13 | Cc1cn([C@H]2C[C@H](N=[N+]=[N-])[C@@H](CO)O2)c(=O)[nH]c1=O [ZIDOVUDINE] | 0.0206 µM |  | 250 µM | 12200 | 0.0086 µM | 
14 | CNc1nc(Nc2c(C)cc(C)cc2C)nc(NC2CCN(Cc3ccc([N+](=O)[O-])cc3)CC2)n1 | 0.0082 µM | inactive | 10.2 µM | 1230 | ≥ 2.6 µM | 
15 | Nc1ccn([C@H]2CC[C@@H](CO)O2)c(=O)n1 [ZALCITABINE] | 1.04 µM |  | > 94.7 µM | > 93 |  | 
16 | CC(C)Nc1cccnc1N1CCN(C(=O)c2cc3cc(NS(C)(=O)=O)ccc3[nH]2)CC1 [DELAVIRDINE MESYLATE] | 0.0326 µM |  | > 36.2 µM | > 1100 | > 36.2 µM | 
17 | CNc1nc(Nc2c(C)cc(C)cc2C)nc(NC2CCN(Cc3ccc(OC)cc3)CC2)n1 | 0.0095 µM | inactive | 22.1 µM | 2310 | 5.8 µM | 
18 | CNc1nc(Nc2c(C)cc(C)cc2C)nc(NC2CCN(Cc3ccccc3C#N)CC2)n1 | 0.0099 µM | inactive | 24.7 µM | 2500 | 4.6 µM | 
19 | COc1nc(Nc2c(C)cc(C)cc2C)nc(NC2CCN(Cc3ccc(F)cc3)CC2)n1 | 0.0115 µM | inactive | 24.7 µM | 2140 | 6.5 µM | 
20 | CNc1nc(Nc2c(C)cc(C)cc2C)nc(NC2CCN(C(=O)c3ccc(O)cc3)CC2)n1 | 0.932 µM | inactive | 55.4 µM | 60 | > 55.4 µM | 
21 | CNc1nc(Nc2c(C)cc(C)cc2C)nc(NC2CCN(Cc3ccc(F)cc3)CC2)n1 | 0.0102 µM | inactive | 25.6 µM | 2880 | 4.9 µM | 
22 | COc1nc(Nc2c(C)cc(C)cc2C)nc(NC2CCN(Cc3ccccc3C#N)CC2)n1 | 0.0192 µM | inactive | 28 µM | 1460 | 6.7 µM | 
23 | Cc1ccnc2c1NC(=O)c1cccnc1N2C1CC1 [NEVIRAPINE] | 0.0901 µM |  | > 15 µM |  | 11.2 µM | 
24 | CNc1nc(Nc2c(C)cc(C)cc2C)nc(NC2CCN(Cc3ccc(C#N)cc3)CC2)n1 | 0.0085 µM | inactive | 10 µM | 1190 | 1.3 µM | 
25 | Cc1cc(C#N)cc(C)c1Oc1nc(Nc2ccc(C#N)cc2)nc(N)c1Br [ETRAVIRINE] |  |  | > 4.6 µM |  | 0.026 µM | 
26 | CNc1nc(Nc2c(C)cc(C)cc2C)nc(NC2CCN(C(=O)c3ccccc3)CC2)n1 | 0.224 µM | inactive | 30.9 µM | 132 | > 30.9 µM | 
27 | COc1nc(Nc2c(C)cc(C)cc2C)nc(NC2CCN(Cc3ccccc3)CC2)n1 | 0.0113 µM | inactive | 28.6 µM | 2510 | 4.8 µM | 
28 | COc1nc(Nc2c(C)cc(C)cc2C)nc(NC2CCN(C(=O)c3ccccc3)CC2)n1 | 1.79 µM | inactive | 28.8 µM | 16 | > 28.8 µM | 
